Measured values: ChEMBL document CHEMBL3763072, “Structure activity relationship studies on chemically non-reactive glycine sulfonamide inhibitors of diacylglycerol lipase” (Bioorg Med Chem, 2016)
Active and inactive are the calls of the source. No cut-off for these calls is given here.

Columns and labels:
[1] = biological target: T1, Pancreatic triacylglycerol lipase (Sus scrofa) (UniProt P00591); test: Inhibition of porcine pancreatic lipase at 30 uM
T1 sequence (whole entry): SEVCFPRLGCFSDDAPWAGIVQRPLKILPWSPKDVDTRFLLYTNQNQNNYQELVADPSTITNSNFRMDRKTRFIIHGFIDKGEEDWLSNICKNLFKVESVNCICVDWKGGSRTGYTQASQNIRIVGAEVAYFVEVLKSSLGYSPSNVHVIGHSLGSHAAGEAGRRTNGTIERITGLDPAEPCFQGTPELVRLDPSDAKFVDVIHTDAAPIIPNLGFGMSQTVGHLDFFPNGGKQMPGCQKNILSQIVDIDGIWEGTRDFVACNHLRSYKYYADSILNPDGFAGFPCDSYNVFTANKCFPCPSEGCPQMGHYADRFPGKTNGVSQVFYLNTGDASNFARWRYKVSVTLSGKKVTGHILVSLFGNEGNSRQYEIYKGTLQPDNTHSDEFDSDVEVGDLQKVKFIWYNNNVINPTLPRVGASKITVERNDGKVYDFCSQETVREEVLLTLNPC

[2] = biological target: T2, Monoglyceride lipase (Homo sapiens) (UniProt Q99685); test: Inhibition of MAGL (unknown origin) at 30 uM
T2 sequence (whole entry): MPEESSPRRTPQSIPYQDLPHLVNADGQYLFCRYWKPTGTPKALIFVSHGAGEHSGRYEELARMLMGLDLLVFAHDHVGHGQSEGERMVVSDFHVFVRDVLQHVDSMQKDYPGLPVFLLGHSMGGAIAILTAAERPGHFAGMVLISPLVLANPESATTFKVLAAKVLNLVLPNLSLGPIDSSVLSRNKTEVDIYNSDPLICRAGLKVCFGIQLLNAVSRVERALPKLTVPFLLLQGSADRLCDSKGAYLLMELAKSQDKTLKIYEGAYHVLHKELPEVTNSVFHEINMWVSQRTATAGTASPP

[3] = biological target: T3, Diacylglycerol lipase-beta (Homo sapiens, UniProt Q8NCG7); test: Inhibition of DAGLbeta (unknown origin)
T3 sequence (Q8NCG7 whole entry): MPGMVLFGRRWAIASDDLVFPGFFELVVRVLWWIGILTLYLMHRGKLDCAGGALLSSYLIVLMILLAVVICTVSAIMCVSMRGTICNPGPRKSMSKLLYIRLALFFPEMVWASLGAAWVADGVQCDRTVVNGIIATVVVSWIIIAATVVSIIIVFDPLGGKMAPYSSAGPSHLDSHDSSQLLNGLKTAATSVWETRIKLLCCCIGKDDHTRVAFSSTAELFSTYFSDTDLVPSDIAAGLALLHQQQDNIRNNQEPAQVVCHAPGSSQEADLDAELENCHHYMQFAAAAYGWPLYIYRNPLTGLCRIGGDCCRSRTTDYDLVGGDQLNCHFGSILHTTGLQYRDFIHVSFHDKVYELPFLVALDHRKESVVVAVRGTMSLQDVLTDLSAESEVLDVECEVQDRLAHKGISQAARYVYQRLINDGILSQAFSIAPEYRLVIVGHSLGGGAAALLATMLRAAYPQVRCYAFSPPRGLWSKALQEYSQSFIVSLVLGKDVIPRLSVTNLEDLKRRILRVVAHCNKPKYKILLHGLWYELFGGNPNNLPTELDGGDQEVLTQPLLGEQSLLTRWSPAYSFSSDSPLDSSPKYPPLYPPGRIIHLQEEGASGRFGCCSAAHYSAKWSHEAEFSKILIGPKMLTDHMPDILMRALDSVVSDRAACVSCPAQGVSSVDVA

[4] = Metabolic stability in human liver microsomes assessed as residual compound at 3 uM preincubated for 2 mins followed by NADPH addition measured after 10 mins by LC-MS analysis; format: ADME; details: read-out: Stability
[5] = Metabolic stability in rat liver microsomes assessed as residual compound at 3 uM preincubated for 2 mins followed by NADPH addition measured after 10 mins by LC-MS analysis; format: ADME; details: read-out: Stability
[6] = Metabolic stability in mouse liver microsomes assessed as residual compound at 3 uM preincubated for 2 mins followed by NADPH addition measured after 10 mins by LC-MS analysis; format: ADME; details: read-out: Stability
[7] = biological target: T4, Nuclear receptor subfamily 1 group I member 2 (Homo sapiens, UniProt O75469); test: Transactivation of human PXR expressed in human HepG2 cells after […] by luciferase reporter gene assay; format: ADME, cell-based
T4 sequence (O75469 whole entry): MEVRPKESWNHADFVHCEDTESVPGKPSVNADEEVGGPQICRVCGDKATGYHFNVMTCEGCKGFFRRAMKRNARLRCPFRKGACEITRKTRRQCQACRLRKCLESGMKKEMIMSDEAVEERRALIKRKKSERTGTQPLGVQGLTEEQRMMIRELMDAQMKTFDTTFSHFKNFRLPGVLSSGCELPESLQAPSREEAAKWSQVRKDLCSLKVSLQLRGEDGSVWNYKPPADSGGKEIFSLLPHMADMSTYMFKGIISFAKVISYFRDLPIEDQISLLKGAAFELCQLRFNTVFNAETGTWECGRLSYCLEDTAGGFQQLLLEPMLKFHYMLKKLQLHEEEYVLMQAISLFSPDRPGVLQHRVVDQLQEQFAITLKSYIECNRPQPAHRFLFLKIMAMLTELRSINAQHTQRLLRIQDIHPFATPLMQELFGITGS

[8] = Half life in mouse at 1 mg/kg, iv; format: ADME, organism-based; details: in vivo
[9] = Half life in mouse at 10 mg/kg, po; format: ADME, organism-based; details: in vivo
[10] = Half life in mouse at 10 mg/kg, ip; format: ADME, organism-based; details: in vivo
[11] = AUC(infinity) in mouse at 10 mg/kg, po; format: ADME, organism-based; design: dose 10 mg/kg, route oral, time infinity; details: in vivo
[12] = Cmax in mouse at 1 mg/kg, iv; format: ADME, organism-based; design: dose 1 mg/kg, route intravenous; details: in vivo
[13] = Cmax in mouse at 10 mg/kg, po; format: ADME, organism-based; design: dose 10 mg/kg, route oral; details: in vivo
[14] = Cmax in mouse at 10 mg/kg, ip; format: ADME, organism-based; design: dose 10 mg/kg, route intraperitoneal; details: in vivo
[15] = Tmax in mouse at 10 mg/kg, po; format: ADME, organism-based; details: in vivo
[16] = Tmax in mouse at 10 mg/kg, ip; format: ADME, organism-based; details: in vivo
Mus musculus [17] = test: AUC(infinity) in mouse at 1 mg/kg, iv; format: ADME, organism-based; design: dose 1 mg/kg, route intravenous, time infinity; details: in vivo
Mus musculus [18] = test: AUC(infinity) in mouse at 10 mg/kg, ip; format: ADME, organism-based; design: dose 10 mg/kg, time infinity, route intraperitoneal; details: in vivo
[19] = Clearance in mouse at 1 mg/kg, iv; format: ADME, organism-based; details: in vivo
[20] = Volume of distribution at steady state in mouse at 1 mg/kg, iv; format: ADME, organism-based; details: in vivo, read-out: Vdss
[21] = Oral bioavailability in mouse at 10 mg/kg; format: ADME, organism-based; details: in vivo
Mus musculus [22] = test: Bioavailability in mouse at 10 mg/kg, ip; format: ADME, organism-based; details: in vivo
[23] = biological target: T5, Diacylglycerol lipase-alpha (Homo sapiens, UniProt Q9Y4D2); test: Inhibition of full length human C-terminal HA-tagged DAGLalpha expressed in HEK293 cells using DAG as substrate assessed as reduction in intracellular 2-AG level incubated for 20 mins by LC-MS analysis; format: cell-based
T5 sequence (Q9Y4D2 whole entry): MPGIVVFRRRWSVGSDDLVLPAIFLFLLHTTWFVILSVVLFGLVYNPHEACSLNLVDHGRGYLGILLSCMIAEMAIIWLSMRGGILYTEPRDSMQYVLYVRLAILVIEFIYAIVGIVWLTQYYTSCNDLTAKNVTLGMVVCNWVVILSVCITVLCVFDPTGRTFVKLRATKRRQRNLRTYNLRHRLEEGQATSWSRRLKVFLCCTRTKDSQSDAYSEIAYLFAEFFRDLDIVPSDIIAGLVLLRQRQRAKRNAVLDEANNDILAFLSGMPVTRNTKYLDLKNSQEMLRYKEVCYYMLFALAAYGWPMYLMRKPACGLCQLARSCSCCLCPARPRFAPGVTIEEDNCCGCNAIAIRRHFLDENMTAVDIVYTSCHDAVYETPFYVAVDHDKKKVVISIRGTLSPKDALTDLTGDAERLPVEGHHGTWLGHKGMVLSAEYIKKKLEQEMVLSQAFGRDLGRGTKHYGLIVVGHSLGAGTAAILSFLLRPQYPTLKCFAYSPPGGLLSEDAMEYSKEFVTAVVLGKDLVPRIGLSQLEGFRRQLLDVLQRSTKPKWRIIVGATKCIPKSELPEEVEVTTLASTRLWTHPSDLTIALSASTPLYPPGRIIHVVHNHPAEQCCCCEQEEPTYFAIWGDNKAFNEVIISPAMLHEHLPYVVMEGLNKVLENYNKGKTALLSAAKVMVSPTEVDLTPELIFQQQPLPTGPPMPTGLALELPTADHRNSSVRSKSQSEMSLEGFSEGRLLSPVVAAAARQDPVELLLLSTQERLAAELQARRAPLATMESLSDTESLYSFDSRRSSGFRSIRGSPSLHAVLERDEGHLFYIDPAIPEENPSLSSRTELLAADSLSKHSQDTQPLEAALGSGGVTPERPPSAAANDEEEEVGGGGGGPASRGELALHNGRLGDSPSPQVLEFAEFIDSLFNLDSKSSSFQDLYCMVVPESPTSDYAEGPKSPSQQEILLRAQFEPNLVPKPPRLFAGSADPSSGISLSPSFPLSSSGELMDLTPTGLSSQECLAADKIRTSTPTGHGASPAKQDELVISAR

[24] = biological target: T5, Diacylglycerol lipase-alpha; test: Inhibition of full length human C-terminal HA-tagged DAGLalpha expressed in HEK293 cell membrane using DAG as substrate incubated for 20 mins by LC-MS analysis; format: cell-based
Method in brief: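 Cell-free DAGL-α enzyme assay run at pH 6.5. IC50 values are reported, with replicate counts (n) given per value.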

[25] = biological target: T6, Diacylglycerol lipase-alpha (Homo sapiens) (UniProt Q9Y4D2); test: Ratio of IC50 for full length human C-terminal HA-tagged DAGLalpha expressed in HEK293 cells assessed as reduction in intracellular 2-AG level to IC50 for full length human C-terminal HA-tagged DAGLalpha expressed in HEK293 cell membrane; format: cell-based
T6 sequence (whole entry): T5 sequence (Q9Y4D2 whole entry)

[26] = biological target: Voltage-gated inwardly rectifying potassium channel KCNH2 (Homo sapiens, UniProt Q12809); test: Inhibition of human ERG expressed in HEK293 cells by thallium flux assay
Cytochrome P450 2C19 = Cytochrome P450 2C19 (Homo sapiens, UniProt P33261); test: Inhibition of CYP2C19 in human liver microsomes using (S)-mephenytoin as substrate incubated for 5 mins by LC-MS analysis
Cytochrome P450 2C9 = Cytochrome P450 2C9 (Homo sapiens, UniProt P11712); test: Inhibition of CYP2C9 in human liver microsomes using diclofenac as substrate incubated for 10 mins by LC-MS analysis
Cytochrome P450 2D6 = Cytochrome P450 2D6 (Homo sapiens, UniProt P10635); test: Inhibition of CYP2D6 in human liver microsomes using dextromethorphan as substrate incubated for 7 mins by LC-MS analysis
Cytochrome P450 3A4 = Cytochrome P450 3A4 (Homo sapiens, UniProt P08684); test: Inhibition of CYP3A4 in human liver microsomes using midazolam as substrate incubated for 5 mins by LC-MS analysis
[27] = Dissociation constant, pKa of compound at pH 2 to […] by spectrophotometric titration method; format: physicochemical
physchem = details: octanol/phosphate buffer, pH 7.4

Sequence of Cytochrome P450 2C9 (P11712 whole entry): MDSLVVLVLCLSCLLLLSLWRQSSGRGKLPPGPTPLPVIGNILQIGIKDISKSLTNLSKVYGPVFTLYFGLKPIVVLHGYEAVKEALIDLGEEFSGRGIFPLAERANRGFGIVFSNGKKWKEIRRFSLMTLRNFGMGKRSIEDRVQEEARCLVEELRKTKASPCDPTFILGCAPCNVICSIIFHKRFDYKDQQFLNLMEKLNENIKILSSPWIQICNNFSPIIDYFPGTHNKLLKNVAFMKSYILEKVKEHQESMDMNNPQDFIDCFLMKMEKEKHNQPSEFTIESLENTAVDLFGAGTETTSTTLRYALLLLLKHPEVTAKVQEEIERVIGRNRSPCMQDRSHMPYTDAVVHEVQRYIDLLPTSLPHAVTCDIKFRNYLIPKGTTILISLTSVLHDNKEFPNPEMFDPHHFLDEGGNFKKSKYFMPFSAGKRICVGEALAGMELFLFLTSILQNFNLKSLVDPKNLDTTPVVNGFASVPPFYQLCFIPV
Sequence of Cytochrome P450 2C19 (P33261 whole entry): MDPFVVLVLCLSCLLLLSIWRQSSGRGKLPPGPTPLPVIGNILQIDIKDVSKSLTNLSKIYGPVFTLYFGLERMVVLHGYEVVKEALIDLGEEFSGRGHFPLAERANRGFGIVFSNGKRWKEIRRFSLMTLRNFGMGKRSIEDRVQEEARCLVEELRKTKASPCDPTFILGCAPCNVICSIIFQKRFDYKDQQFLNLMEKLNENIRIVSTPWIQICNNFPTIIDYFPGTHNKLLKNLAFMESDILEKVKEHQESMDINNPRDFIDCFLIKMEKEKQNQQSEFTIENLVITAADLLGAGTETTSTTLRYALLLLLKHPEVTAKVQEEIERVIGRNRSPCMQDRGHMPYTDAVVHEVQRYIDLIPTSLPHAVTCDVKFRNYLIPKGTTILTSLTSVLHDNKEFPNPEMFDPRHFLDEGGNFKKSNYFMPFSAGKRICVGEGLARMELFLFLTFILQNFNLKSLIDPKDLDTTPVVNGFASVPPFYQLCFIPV
Sequence of Cytochrome P450 2D6 (P10635 whole entry): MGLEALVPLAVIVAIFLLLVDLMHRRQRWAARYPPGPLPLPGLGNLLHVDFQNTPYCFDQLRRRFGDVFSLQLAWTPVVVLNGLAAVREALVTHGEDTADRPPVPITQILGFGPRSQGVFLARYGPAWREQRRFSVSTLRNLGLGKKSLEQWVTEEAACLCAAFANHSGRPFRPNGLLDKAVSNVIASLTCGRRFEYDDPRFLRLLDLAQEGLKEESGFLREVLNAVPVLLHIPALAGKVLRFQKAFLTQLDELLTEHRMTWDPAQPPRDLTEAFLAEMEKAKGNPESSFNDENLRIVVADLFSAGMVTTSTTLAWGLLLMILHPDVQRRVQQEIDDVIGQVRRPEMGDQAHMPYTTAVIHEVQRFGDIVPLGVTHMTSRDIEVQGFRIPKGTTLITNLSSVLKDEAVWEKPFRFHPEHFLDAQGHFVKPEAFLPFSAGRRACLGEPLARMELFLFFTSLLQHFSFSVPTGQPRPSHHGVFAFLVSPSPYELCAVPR
Sequence of Cytochrome P450 3A4 (P08684 whole entry): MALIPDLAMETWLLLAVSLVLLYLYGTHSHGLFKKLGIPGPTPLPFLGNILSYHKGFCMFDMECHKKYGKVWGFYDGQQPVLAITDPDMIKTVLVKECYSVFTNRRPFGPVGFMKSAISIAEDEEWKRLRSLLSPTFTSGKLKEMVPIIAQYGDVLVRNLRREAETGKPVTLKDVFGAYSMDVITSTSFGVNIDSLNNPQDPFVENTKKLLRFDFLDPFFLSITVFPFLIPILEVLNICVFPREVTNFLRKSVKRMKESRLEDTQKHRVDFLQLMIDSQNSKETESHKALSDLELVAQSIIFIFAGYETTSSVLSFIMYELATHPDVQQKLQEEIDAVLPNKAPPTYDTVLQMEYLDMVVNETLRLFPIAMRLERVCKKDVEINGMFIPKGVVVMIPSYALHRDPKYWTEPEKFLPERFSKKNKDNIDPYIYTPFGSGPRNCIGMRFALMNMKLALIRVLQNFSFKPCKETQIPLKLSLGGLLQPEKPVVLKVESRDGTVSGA
Sequence of Voltage-gated inwardly rectifying potassium channel KCNH2 (Q12809 whole entry): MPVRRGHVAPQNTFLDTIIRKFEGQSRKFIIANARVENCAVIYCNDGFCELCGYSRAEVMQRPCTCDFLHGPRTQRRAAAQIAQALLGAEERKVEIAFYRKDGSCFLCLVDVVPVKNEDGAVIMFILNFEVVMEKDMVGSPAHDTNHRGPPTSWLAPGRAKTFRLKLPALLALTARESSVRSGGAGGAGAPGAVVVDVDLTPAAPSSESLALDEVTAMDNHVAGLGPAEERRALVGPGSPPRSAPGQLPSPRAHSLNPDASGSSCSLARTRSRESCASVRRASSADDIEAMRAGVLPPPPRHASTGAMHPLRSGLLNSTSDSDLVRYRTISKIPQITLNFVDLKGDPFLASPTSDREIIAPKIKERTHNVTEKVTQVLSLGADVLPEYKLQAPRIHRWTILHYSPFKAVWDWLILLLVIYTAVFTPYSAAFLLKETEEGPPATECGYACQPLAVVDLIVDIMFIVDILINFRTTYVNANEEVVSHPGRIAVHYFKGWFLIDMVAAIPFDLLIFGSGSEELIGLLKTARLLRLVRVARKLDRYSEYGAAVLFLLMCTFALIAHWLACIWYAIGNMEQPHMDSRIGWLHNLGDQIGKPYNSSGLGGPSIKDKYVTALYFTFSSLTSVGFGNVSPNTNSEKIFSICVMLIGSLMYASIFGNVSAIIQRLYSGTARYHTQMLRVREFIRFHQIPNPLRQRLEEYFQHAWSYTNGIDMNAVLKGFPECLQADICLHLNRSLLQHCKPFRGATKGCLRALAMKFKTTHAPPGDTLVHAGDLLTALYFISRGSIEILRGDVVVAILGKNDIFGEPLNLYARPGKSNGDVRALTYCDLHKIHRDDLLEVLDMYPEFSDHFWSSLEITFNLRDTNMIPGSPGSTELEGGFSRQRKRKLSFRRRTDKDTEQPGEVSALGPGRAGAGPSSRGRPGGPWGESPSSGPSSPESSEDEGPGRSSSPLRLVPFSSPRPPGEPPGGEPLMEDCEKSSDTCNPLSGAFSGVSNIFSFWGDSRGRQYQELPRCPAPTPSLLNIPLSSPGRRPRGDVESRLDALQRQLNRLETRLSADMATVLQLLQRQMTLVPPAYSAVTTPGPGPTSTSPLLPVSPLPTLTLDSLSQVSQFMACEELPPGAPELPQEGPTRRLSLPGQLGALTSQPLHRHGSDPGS

SMILES: CC1(C)CCc2cc(S(=O)(=O)N(CC(=O)O)C3(c4cccc(-c5cc(Cl)cc(Cl)c5)c4)CCC3)ccc2O1
- inhibition [1]: inactive
- inhibition [2]: inactive
- IC50 [3]: 0.04 µM
- remaining at 10 min, 3 µM [4]: 79%
- remaining at 10 min, 3 µM [5]: 70%
- remaining at 10 min, 3 µM [6]: 77%
- Activity [7]: 140%
- half-life [8]: 34.8 min
- half-life [9]: 59.4 min
- half-life [10]: 79.8 min
- AUC(0-inf) [11]: 1.52 µM·h
- Cmax [12]: 274 nM
- Cmax [13]: 941 nM
- Cmax [14]: 2860 nM
- Tmax [15]: 30 min
- Tmax [16]: 37.8 min
- AUC (Mus musculus [17]): 0.173 µM·h
- AUC (Mus musculus [18]): 5.784 µM·h
- clearance [19]: 169 mL/min/kg
- Vd [20]: 7.42 L/kg
- bioavailability [21]: 88%
- F (Mus musculus [22]): 100%

SMILES: O=C(O)CN(Cc1cccc(-c2ccccc2OC(F)(F)F)c1)S(=O)(=O)c1ccc(OC(F)F)cc1
- IC50 [23]: 0.06 µM
- IC50 [24]: 0.017 µM
- Ratio IC50 [25]: 4
- remaining at 10 min, 3 µM [4]: 80%
- remaining at 10 min, 3 µM [5]: 100%
- IC50 [26]: 11 µM
- IC50 (Cytochrome P450 2C19): 40 µM
- IC50 (Cytochrome P450 2C9): 40 µM
- IC50 (Cytochrome P450 2D6): 40 µM
- IC50 (Cytochrome P450 3A4): 30 µM

SMILES: CC1(C)CCc2cc(S(=O)(=O)N(CC(=O)O)Cc3cccc(-c4ccccc4)c3)ccc2O1
- remaining at 10 min, 3 µM [4]: 77%
- remaining at 10 min, 3 µM [5]: 67%
- remaining at 10 min, 3 µM [6]: 87%

SMILES: O=C(O)CN(Cc1ccc(-c2ccc(Cl)cc2Cl)cc1)S(=O)(=O)c1ccc(OC(F)F)cc1
- IC50 [24]: 0.03 µM

SMILES: CC1(C)CCc2cc(S(=O)(=O)N(CC(=O)O)Cc3cccc4cccnc34)ccc2O1
- IC50 [24]: 13.5 µM
- pKa [27]: 2
- logD (physchem): 0.5

SMILES: C[C@H](c1ccc(-c2ccc(Cl)cc2Cl)cc1)N(CC(=O)O)S(=O)(=O)c1ccc(OC(F)F)cc1
- IC50 [23]: 0.1 µM
- IC50 [24]: 0.019 µM
- Ratio IC50 [25]: 5
